In PMC3273716 (European Journal of Medicinal Chemistry, 2011):
Like-named read-outs stand apart in the source and are kept apart here.

System: P. carinii
Test: ATP bioassay, anti-Pneumocystis activity
Type: cell-based, Pneumocystis carinii
Details: for IC50: Pneumocystis carinii
Procedure, shortened: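 Rat-lung P. carinii (male CD rats, methylprednisolone-immunosuppressed), cryopreserved, thawed, held at 5 × 10^7 nuclei/ml in RPMI-1640 + 20% calf serum, 37 °C, 5% CO2. Screen at 100 µg/ml; titrated if ATP fell ≥50%. Luciferin-luciferase ATP at 6, 24, 48, 72 h. Triplicate wells, 3 assays, 2 batches. Ampicillin 10 µg/ml and pentamidine 1 µg/ml controls. IC50: linear regression, % ATP decrease vs log concentration.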

[1] = 72 h, read-out: IC50 (µg/ml) ± SD for P. carinii

| Compound | IC50 [1] | IC50 (read-out: Activity ranking) | Activity ranking (ranking based on IC50 in µg/ml) | IC50 (72 h) |
| --- | --- | --- | --- | --- |
| CN(CCOc1ccc(C(=N)N)cc1)CCOc1ccc(C(=N)N)cc1.Cl.Cl [compound 1, 1,5-Bis(4-amidinophenoxy)-N-methyl-3-azapentane trihydrochloride] | 0.82 ± 0.44 µg/mL | 0.1 to 0.99 µg/mL |  |  |
| COc1cc(C(=N)N)ccc1OCCN(C)CCOc1ccc(C(=N)N)cc1OC.Cl.Cl [compound 2, 1,5-Bis(4-amidino-2-methoxyphenoxy)-N-methyl-3-azapentane] | 2.1 ± 1.24 µg/mL | 1 to 9.99 µg/mL |  |  |
| COc1cc(C(=N)N)cc(OC)c1OCCN(C)CCOc1c(OC)cc(C(=N)N)cc1OC.Cl.Cl [compound 3, 1,5-Bis(4-amidino-2,6-dimethoxyphenoxy)-N-methyl-3-azapentane trihydrochloride] | 45.2 ± 16.9 µg/mL | 10 to 49.9 µg/mL |  |  |
| CN(CCCCCN(C)c1ccc(C(=N)N)cc1)c1ccc(C(=N)N)cc1.Cl.Cl [compound 4] | 1.02 ± 0.51 µg/mL | 1 to 9.99 µg/mL |  |  |
| Cl.Cl.N=C(N)c1ccc(NCCOCCNc2ccc(C(=N)N)cc2)cc1 [compound 5] | 0.47 ± 0.09 µg/mL | 0.1 to 0.99 µg/mL |  |  |
| Cl.Cl.N=C(N)c1ccc(OCCOCCOc2ccc(C(=N)N)cc2)cc1 [compound 6] | 0.96 ± 0.32 µg/mL | 0.1 to 0.99 µg/mL |  |  |
| COc1cc(C(=N)N)ccc1OCCOCCOc1ccc(C(=N)N)cc1OC.Cl.Cl [compound 7, 1,5-Bis(4-amidino-2-methoxyphenoxy)-3-oxapentane dihydrochloride] | 2 ± 1.65 µg/mL | 1 to 9.99 µg/mL |  |  |
| COc1cc(C(=N)N)cc(OC)c1OCCOCCOc1c(OC)cc(C(=N)N)cc1OC.Cl.Cl [compound 8, 1,5-Bis(4-amidino-2,6-dimethoxyphenoxy)-3-oxapentane dihydrochloride] | 7.66 ± 1.67 µg/mL | 1 to 9.99 µg/mL |  |  |
| COc1cc(C(=N)N)cc(OC)c1OCCCCCOc1c(OC)cc(C(=N)N)cc1OC.Cl.Cl [compound 9, 1,5-Bis(4-amidino-2,6-dimethoxyphenoxy)pentane dihydrochloride] | 1.68 ± 0.37 µg/mL | 1 to 9.99 µg/mL |  |  |
| Cl.Cl.N=C(N)c1ccc(OCCSCCOc2ccc(C(=N)N)cc2)cc1 [compound 10, 1,5-Bis(4-amidinophenoxy)-3-thiapentane dihydrochloride] | 0.52 ± 0.04 µg/mL | 0.1 to 0.99 µg/mL |  |  |
| Cl.Cl.N=C(N)c1ccc(OCCN(CCOc2ccc(C(=N)N)cc2)S(=O)(=O)c2ccccc2)cc1 [compound 11, N,N-Bis[2(4-amidinophenoxy)ethyl]benzenesulfonamide dihydrochloride] | 0.81 ± 0.12 µg/mL | 0.1 to 0.99 µg/mL | marked |  |
| COc1cc(C(=N)N)ccc1OCCN(CCOc1ccc(C(=N)N)cc1OC)S(=O)(=O)c1ccccc1.Cl.Cl [compound 12, N,N-Bis[2(4-amidino-2-methoxyphenoxy)ethyl]benzenesulfonamide dihydrochloride] | 1.8 ± 0.76 µg/mL | 1 to 9.99 µg/mL |  |  |
| COc1cc(C(=N)N)cc(OC)c1OCCN(CCOc1c(OC)cc(C(=N)N)cc1OC)S(=O)(=O)c1ccccc1.Cl.Cl [compound 13, N,N-Bis[2(4-amidino-2,6-dimethoxyphenoxy)ethyl]-benzenesulfonamide] | 3.13 ± 0.99 µg/mL | 1 to 9.99 µg/mL |  |  |
| COc1cc(C(=N)N)ccc1OCCN(CCOc1ccc(C(=N)N)cc1OC)S(=O)(=O)c1ccc(NC(C)=O)cc1.Cl.Cl [compound 15, N,N-Bis[2(4-amidino-2-methoxyphenoxy)ethyl]-4-acetamidobenzenesulfonamide] | 2.59 ± 0.83 µg/mL | 1 to 9.99 µg/mL |  |  |
| COc1cc(C(=N)N)cc(OC)c1OCCN(CCOc1c(OC)cc(C(=N)N)cc1OC)S(=O)(=O)c1ccc(N)cc1.Cl.Cl [compound 16] | 3.24 ± 0.88 µg/mL | 1 to 9.99 µg/mL |  |  |
| Cl.Cl.N=C(N)c1ccc(C(=O)NCCCNC(=O)c2ccc(C(=N)N)cc2)cc1 [compound 17, N,N’-Propane-1,3-diylbis(4-amidinobenzamide) dihydrochloride] | 1.53 ± 0.9 µg/mL | 1 to 9.99 µg/mL |  |  |
| Cl.Cl.N=C(N)c1ccc(C(=O)NCCCCNC(=O)c2ccc(C(=N)N)cc2)cc1 [compound 18, N,N’-Butane-1,4-diylbis(4-amidinobenzamide) dihydrochloride] | 1.85 ± 0.01 µg/mL | 1 to 9.99 µg/mL |  |  |
| Cl.Cl.N=C(N)c1ccc(C(=O)NCCCCCNC(=O)c2ccc(C(=N)N)cc2)cc1 [compound 19, N,N’-Pentane-1,5-diylbis(4-amidinobenzamide) dihydrochloride] | 7.4 ± 0.22 µg/mL | 1 to 9.99 µg/mL |  |  |
| Cl.Cl.N=C(N)c1ccc(C(=O)NCCCCCCNC(=O)c2ccc(C(=N)N)cc2)cc1 [compound 20, N,N’-Hexane-1,6-diylbis(4-amidinobenzamide) dihydrochloride] | 4.9 ± 1.2 µg/mL | 1 to 9.99 µg/mL |  |  |
| N=C(N)c1ccc(OCCCCCOc2ccc(C(=N)N)cc2)cc1 [pentamidine, reference compound] | 0.3 µg/mL |  |  | 500 nM |
